The values that follow come from ChEMBL document CHEMBL1123656, “Synthesis and antitumor activity of tropolone derivatives. 4” (1987).

The T/C is the ratio of treated to control.

The first experiment has as its system P388. Description: Compound was evaluated for activity against P388 leukemia, at an intraperitoneal dose of 25 mg/kg. The experiment is classed as functional, Mus musculus. The gist of the method:
(§1)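 Mice bearing P388 leukemia were given the compound intraperitoneally, with activity read out as T/C (%). The full protocol is cited to earlier work.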
`COc1ccc(C(c2cc(O)ccc2O)c2ccc(C(C)C)cc(=O)c2O)cc1` (configuration not stated) came in with a T/C of 142%.

For `COc1ccc(C(c2cc(C(C)(C)C)cc(O)c2O)c2ccc(C(C)C)cc(=O)c2O)cc1` (configuration not stated), the T/C was 127%.

`COc1ccc(C(c2cc(C(C)(C)C)ccc2O)c2ccc(C(C)C)cc(=O)c2O)cc1` (configuration not stated) returned a T/C of 116%.

With `COc1ccc(C(c2ccc(C(C)C)cc(=O)c2O)c2ccc3ccccc3c2O)cc1` (configuration not stated), the T/C worked out at 125%.

Regarding `COc1ccc(C(c2ccc(C(C)C)cc(=O)c2O)c2c(O)cc3oc(-c4ccccc4)cc(=O)c3c2O)cc1` (configuration not stated), the T/C stood at 127%.

`COc1ccc(C(c2ccc(C(C)C)cc(=O)c2O)C2Oc3c(Cl)c(OC)cc(OC)c3C2=O)cc1` (configuration not stated) had a T/C of 117%.

The test system of a further experiment is P388. The experiment in a line: Compound was evaluated for activity against P388 leukemia, at an intraperitoneal dose of 6.3 mg/kg. The experiment is classed as functional, Mus musculus. The gist of the method: as §1
`COc1ccc(C(c2ccc(C(C)C)cc(=O)c2O)c2ccc3cccnc3c2O)cc1` (configuration not stated) had a T/C of 151%.

The subject of the next experiment is P388. The experiment in a line: Compound was evaluated for activity against P388 leukemia, at an intraperitoneal dose of 100 mg/kg. Type of experiment: functional, Mus musculus. Summed up: as §1
Turning to `COc1ccc(C(c2ccc(O)cc2O)c2ccc(C(C)C)cc(=O)c2O)cc1` (configuration not stated), the T/C is 104%.

`CCOC(c1ccc(OC)cc1)c1ccc(C(C)C)cc(=O)c1O` (configuration not stated) gave a T/C of 148%.

In turn, `COc1ccc(C(C2=C(C)C(=O)c3ccccc3C2=O)c2ccc(C(C)C)cc(=O)c2O)cc1` (configuration not stated) displayed a T/C of 114%.

Turning to `COc1ccc(C(c2ccc(C(C)C)cc(=O)c2O)c2c(O)c(C(=O)O)cc3ccccc23)cc1` (configuration not stated), the T/C was determined as 141%.

Compound `COc1ccc(C(c2cc(C(C)(C)C)ccc2O)c2ccc(C(C)C)cc(=O)c2O)cc1` (configuration not stated) came in with a T/C of 120%.

`COc1ccc(C(c2ccc(C(C)C)cc(=O)c2O)c2c(O)cc3oc(-c4ccccc4)cc(=O)c3c2O)cc1` (configuration not stated) displayed a T/C of 136%.

In turn, `COc1ccc(C(c2ccc(C(C)C)cc(=O)c2O)C2Oc3c(Cl)c(OC)cc(OC)c3C2=O)cc1` (configuration not stated) yielded a T/C of 130%.

In another experiment the test system is P388. The experiment in a line: Compound was evaluated for activity against P388 leukemia, at an intraperitoneal dose of 50 mg/kg. The experiment is classed as functional, Mus musculus. Summed up: as §1
The compound `COc1ccc(C(c2ccc(O)cc2O)c2ccc(C(C)C)cc(=O)c2O)cc1` (configuration not stated) yielded a T/C of 98%.

`COc1ccc(C(c2cc(O)ccc2O)c2ccc(C(C)C)cc(=O)c2O)cc1` (configuration not stated) registered a T/C of 128%.

With `COc1ccc(C(c2cc(C(C)(C)C)cc(O)c2O)c2ccc(C(C)C)cc(=O)c2O)cc1` (configuration not stated), the T/C amounted to 168%.

Turning to `COc1ccc(C(C2=C(O)C(=O)c3ccccc3C2=O)c2ccc(C(C)C)cc(=O)c2O)cc1` (configuration not stated), the T/C was 0%.

`COc1ccc(C(c2cc(C(C)(C)C)ccc2O)c2ccc(C(C)C)cc(=O)c2O)cc1` (configuration not stated) came in with a T/C of 116%.

As for `COc1ccc(C(c2ccc(C(C)C)cc(=O)c2O)c2ccc3ccccc3c2O)cc1` (configuration not stated), the T/C is 108%.

Compound `COc1ccc(C(c2ccc(C(C)C)cc(=O)c2O)C2Oc3c(Cl)c(OC)cc(OC)c3C2=O)cc1` (configuration not stated) had a T/C of 109%.

The next experiment relates to P388. The experiment in a line: Compound was evaluated for activity against P388 leukemia, at an intraperitoneal dose of 200 mg/kg. The experiment is classed as functional, Mus musculus. The gist of the method:
as §1
For `COc1ccc(C(c2ccc(O)cc2O)c2ccc(C(C)C)cc(=O)c2O)cc1` (configuration not stated), the T/C came out at 136%.

For `COc1ccc(C(C2=C(C)C(=O)c3ccccc3C2=O)c2ccc(C(C)C)cc(=O)c2O)cc1` (configuration not stated), the T/C was found to be 131%.

Compound `COc1ccc(C(c2ccc(C(C)C)cc(=O)c2O)c2c(O)c(C(=O)O)cc3ccccc23)cc1` (configuration not stated) gave a T/C of 0%.

`COc1ccc(C(c2ccc(C(C)C)cc(=O)c2O)c2c(O)cc3oc(-c4ccccc4)cc(=O)c3c2O)cc1` (configuration not stated) displayed a T/C of 148%.

Another experiment concerns P388. Description: Compound was evaluated for activity against P388 leukemia, at an intraperitoneal dose of 3.1 mg/kg. Type of experiment: functional, Mus musculus. The gist of the method:
as §1
In the case of `COc1ccc(C(c2ccc(C(C)C)cc(=O)c2O)c2ccc3cccnc3c2O)cc1` (configuration not stated), the T/C is listed as 144%.

In another experiment the test system is P388. The experiment in a line: Compound was evaluated for activity against P388 leukemia, at an intraperitoneal dose of 10 mg/kg. The experiment is classed as functional, Mus musculus. Summed up: as §1
Compound `COc1ccc(C(c2ccc(C(C)C)cc(=O)c2O)c2c(O)oc3ccccc3c2=O)cc1` (configuration not stated) gave a T/C of 117%.

Another experiment deals with P388. Description: Compound was evaluated for activity against P388 leukemia, at an intraperitoneal dose of 12.5 mg/kg. The experiment is classed as functional, Mus musculus. The gist of the method:
as §1
In turn, `COc1ccc(C(c2cc(O)ccc2O)c2ccc(C(C)C)cc(=O)c2O)cc1` (configuration not stated) gave a T/C of 128%.

With `COc1ccc(C(c2cc(C(C)(C)C)cc(O)c2O)c2ccc(C(C)C)cc(=O)c2O)cc1` (configuration not stated), the T/C worked out at 110%.

In the case of `COc1ccc(C(c2ccc(C(C)C)cc(=O)c2O)c2ccc3cccnc3c2O)cc1` (configuration not stated), the T/C is reported as 141%.

Turning to `COc1ccc(C(c2ccc(C(C)C)cc(=O)c2O)c2ccc3ccccc3c2O)cc1` (configuration not stated), the T/C came to 105%.

The test system of the next experiment is P388. Description: Compound was evaluated for activity against P388 leukemia, at an intraperitoneal dose of 20 mg/kg. Type of experiment: functional, Mus musculus. The gist of the method: as §1
Compound `COc1ccc(C(C2=C(O)C(=O)c3ccccc3C2=O)c2ccc(C(C)C)cc(=O)c2O)cc1` (configuration not stated) showed a T/C of 129%.

Compound `COc1ccc(C(c2ccc(C(C)C)cc(=O)c2O)c2c(O)c(C(=O)O)cc3ccccc23)cc1` (configuration not stated) returned a T/C of 106%.

On to `COc1ccc(C(c2ccc(C(C)C)cc(=O)c2O)c2c(O)oc3ccccc3c2=O)cc1` (configuration not stated), for which the T/C is listed as 127%.

A further experiment has as its system P388. Description: Compound was evaluated for activity against P388 leukemia, at an intraperitoneal dose of 400 mg/kg. The experiment is classed as functional, Mus musculus. The gist of the method: as §1
Regarding `COc1ccc(C(C2=C(C)C(=O)c3ccccc3C2=O)c2ccc(C(C)C)cc(=O)c2O)cc1` (configuration not stated), the T/C was determined as 72%.

For a further experiment, the system named is P388. The experiment in a line: Compound was evaluated for activity against P388 leukemia, at an intraperitoneal dose of 5 mg/kg. Type of experiment: functional, Mus musculus. The gist of the method:
as §1
In turn, `COc1ccc(C(C2=C(O)C(=O)c3ccccc3C2=O)c2ccc(C(C)C)cc(=O)c2O)cc1` (configuration not stated) showed a T/C of 108%.

With `COc1ccc(C(c2ccc(C(C)C)cc(=O)c2O)c2c(O)oc3ccccc3c2=O)cc1` (configuration not stated), the T/C turned out to be 128%.
